Measurements as given in ChEMBL document CHEMBL3352272, “Discovery of 2-[5-(4-Fluorophenylcarbamoyl)pyridin-2-ylsulfanylmethyl]phenylboronic Acid (SX-517): Noncompetitive Boronic Acid Antagonist of CXCR1 and CXCR2” (J Med Chem, 2014).
Active and inactive are the calls of the source. No cut-off for these calls is given here.

Columns and labels:
[1] = target: T1, C-X-C chemokine receptor type 2 (Homo sapiens, UniProt P25025); assay: Antagonist activity at CXCR2 in human PMNs assessed as inhibition of CXCL1-induced intracellular Ca2+ release by fluorescence based calcium flux assay; type: functional, cell-based
T1 sequence (P25025 whole entry): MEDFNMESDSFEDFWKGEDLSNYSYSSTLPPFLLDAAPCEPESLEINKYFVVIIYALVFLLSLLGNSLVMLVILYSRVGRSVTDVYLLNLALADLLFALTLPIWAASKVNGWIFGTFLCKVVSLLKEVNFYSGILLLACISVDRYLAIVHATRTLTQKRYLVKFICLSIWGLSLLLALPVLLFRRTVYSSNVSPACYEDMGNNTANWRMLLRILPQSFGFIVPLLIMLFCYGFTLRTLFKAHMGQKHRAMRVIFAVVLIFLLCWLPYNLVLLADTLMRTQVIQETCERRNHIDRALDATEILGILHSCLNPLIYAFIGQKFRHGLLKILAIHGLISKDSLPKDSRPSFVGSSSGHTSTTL

[2] = target: T1, C-X-C chemokine receptor type 2; assay: Antagonist activity at human CXCR2 expressed in HEK293 cells assessed as inhibition of […]-induced [35S]GTPgammaS binding after 60 mins; type: functional, cell-based
Procedure, shortened: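 HEK293 cells stably expressing human CXCR2 were pretreated with compound, then lysed (5 mM Tris-HCl pH 7.5, EDTA, EGTA) and membranes spun at 30000g. […] Nonspecific binding was taken with 10 μM GTPγS. IC50 came from nonlinear regression.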

[3] = target: T2, C-X-C chemokine receptor type 2 (Homo sapiens) (UniProt P25025); assay: Displacement of [125I]CXCL8 from human CXCR2 expressed in HEK293 cell membranes up to 10 uM by liquid scintillation counting method
T2 sequence (whole entry): T1 sequence (P25025 whole entry)
Procedure, shortened: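 After 1 h at room temperature, membranes were filtered and counted by scintillation. Results were expressed as % of control specific binding.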

[4] = target: T2, C-X-C chemokine receptor type 2 (Homo sapiens); assay: Effect on cell surface expression of human CXCR2 expressed in HEK293 cell […] at 10 uM incubated for 60 mins by FACS method; type: cell-based
Procedure, shortened: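 Stably CXCR2-expressing HEK293 cells were pretreated with 10 μM compound or 1% DMSO for 60 min. They were stained with PE-conjugated anti-human CXCR2 mAb (1:100) at 4 °C for 60 min, fixed in 2% formaldehyde and analysed by flow cytometry. Non-expressing HEK293 cells served as the negative control.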

[5] = target: T2, C-X-C chemokine receptor type 2 (Homo sapiens); assay: Antagonist activity at human CXCR2 expressed in HEK293 cells assessed as reduction in CXCL8-induced ERK1/2 phosphorylation at 10 uM after 30 mins by Western blotting method; type: cell-based
Procedure, shortened: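 Cells were lysed at 0, 5, 15 and 30 min. About 50 μg of protein was run on 10% SDS-PAGE, blotted, and probed for phospho-ERK1/2 and total ERK1/2 with an HRP secondary.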

[6] = target: T3, Interleukin-8 receptors, CXCR1/CXCR2 (Homo sapiens, UniProt P25025+P25024); assay: Antagonist activity at CXCR1/CXCR2 in human PMNs assessed as inhibition of CXCL8-induced intracellular Ca2+ release by fluorescence based calcium flux assay; type: functional, cell-based
T3 sequence (P25025 whole entry): T1 sequence (P25025 whole entry)
T3 sequence (P25024 whole entry): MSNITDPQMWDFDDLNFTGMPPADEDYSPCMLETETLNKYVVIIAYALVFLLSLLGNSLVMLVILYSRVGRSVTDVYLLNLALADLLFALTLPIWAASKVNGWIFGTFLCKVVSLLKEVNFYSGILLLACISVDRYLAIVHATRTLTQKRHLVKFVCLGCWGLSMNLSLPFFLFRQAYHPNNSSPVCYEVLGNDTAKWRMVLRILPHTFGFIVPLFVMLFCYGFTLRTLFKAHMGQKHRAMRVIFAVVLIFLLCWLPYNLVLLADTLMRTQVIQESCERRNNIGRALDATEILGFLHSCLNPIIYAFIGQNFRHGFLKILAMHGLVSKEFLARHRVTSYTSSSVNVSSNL

[7] = target: T4, C5a anaphylatoxin chemotactic receptor 1 (Homo sapiens, UniProt P21730); assay: Antagonist activity at C5a receptor in human PMNs assessed as inhibition of C5a-induced intracellular Ca2+ release by fluorescence based calcium flux assay; type: functional, cell-based
T4 sequence (P21730 whole entry): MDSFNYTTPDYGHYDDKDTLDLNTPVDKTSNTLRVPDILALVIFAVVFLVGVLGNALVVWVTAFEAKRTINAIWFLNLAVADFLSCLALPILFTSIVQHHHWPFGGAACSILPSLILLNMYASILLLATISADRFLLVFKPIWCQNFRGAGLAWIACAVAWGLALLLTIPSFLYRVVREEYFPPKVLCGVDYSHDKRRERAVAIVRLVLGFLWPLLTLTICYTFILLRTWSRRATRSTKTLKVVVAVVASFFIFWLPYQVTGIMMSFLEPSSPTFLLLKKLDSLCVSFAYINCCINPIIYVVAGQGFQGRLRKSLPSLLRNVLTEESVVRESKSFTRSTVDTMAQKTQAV

[8] = target: Platelet-activating factor receptor (Homo sapiens, UniProt P25105); assay: Antagonist activity at platelet-activating factor receptor in human PMNs assessed as inhibition of PAF-induced intracellular Ca2+ release by fluorescence based calcium flux assay; type: functional, cell-based
fMet-Leu-Phe receptor = target: T5, fMet-Leu-Phe receptor (Homo sapiens, UniProt P21462); assay: Antagonist activity at fMLF receptor in human PMNs assessed as inhibition of fMLF-induced intracellular Ca2+ release by fluorescence based calcium flux assay; type: functional, cell-based
T5 sequence (P21462 whole entry): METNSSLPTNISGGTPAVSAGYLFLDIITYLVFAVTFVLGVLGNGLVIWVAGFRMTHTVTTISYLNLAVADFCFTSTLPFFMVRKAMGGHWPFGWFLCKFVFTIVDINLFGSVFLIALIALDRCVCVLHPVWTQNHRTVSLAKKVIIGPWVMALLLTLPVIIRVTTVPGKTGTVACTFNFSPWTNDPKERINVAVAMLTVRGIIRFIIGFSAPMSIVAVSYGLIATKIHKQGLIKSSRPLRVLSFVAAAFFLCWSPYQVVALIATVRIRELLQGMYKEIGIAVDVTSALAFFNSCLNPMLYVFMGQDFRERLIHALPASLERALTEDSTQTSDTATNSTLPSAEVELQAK

[9] = target: T6, C-X-C chemokine receptor type 1 (Homo sapiens, UniProt P25024); assay: Antagonist activity at human CXCR1 expressed in HEK293 cells assessed as inhibition of CXCL8-induced intracellular Ca2+ release by fluorescence based calcium flux assay; type: functional, cell-based
T6 sequence (P25024 whole entry): T3 sequence (P25024 whole entry)
Procedure, shortened: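 HEK293 cells were stably transfected with human CXCR1, with a pooled polyclonal line selected in 800 μg/mL G418. […] Fluorescence was read at ex 485/em 525, and max–min was taken as % of control.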

[10] = target: T1, C-X-C chemokine receptor type 2; assay: Antagonist activity at human CXCR2 expressed in HEK293 cells assessed as inhibition of CXCL8-induced intracellular Ca2+ release by fluorescence based calcium flux assay; type: functional, cell-based
[11] = target: Interleukin-8 receptors, CXCR1/CXCR2 (Homo sapiens) (UniProt P25025+P25024); assay: Antagonist activity at CXCR1/CXCR2 in human PMNs assessed as inhibition of CXCL8-induced intracellular Ca2+ release at 1 uM by fluorescence based calcium flux assay; type: functional, cell-based
Procedure, shortened: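 Dye-loaded hPMNs were preincubated with compound or 1% DMSO at 37 °C for 30 min, then resuspended in HBSS+ with compound re-added. […] Fluorescence (ex 485/em 525) was read every 5 s for 240–500 s at room temperature, and the max–min response was expressed as % of the DMSO control.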

Mus musculus = assay: Antiinflammatory activity in CD1 Swiss mouse air pouch model of inflammation assessed as reduction in total cell count in inflammatory infiltrate at 0.2 mg/kg, iv dosed 3 hrs before carrageenan challenge and measured 4 hrs post carrageenan challenge by trypan blue staining based hemocytometry; type: functional, organism-based; set-up: dose 0.2 mg/kg
Procedure, shortened: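 Male CD1 Swiss mice aged 10–15 weeks received a 2 mL subcutaneous dorsal air injection, reinflated with 1.5 mL the next day. Compound in 20:20:80 PEG400:DMF:saline, or vehicle, was given iv by tail vein (n=5 per group). After 3 h, 1 mL of 2% carrageenan in PBS, or PBS, was injected into the pouch. After 4 h, pouch fluid plus a 2 mL PBS wash was collected, and trypan blue-stained cells were counted by hemocytometer. Statistics used Student's t-test.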

Platelet-activating factor receptor, sequence (P25105 whole entry): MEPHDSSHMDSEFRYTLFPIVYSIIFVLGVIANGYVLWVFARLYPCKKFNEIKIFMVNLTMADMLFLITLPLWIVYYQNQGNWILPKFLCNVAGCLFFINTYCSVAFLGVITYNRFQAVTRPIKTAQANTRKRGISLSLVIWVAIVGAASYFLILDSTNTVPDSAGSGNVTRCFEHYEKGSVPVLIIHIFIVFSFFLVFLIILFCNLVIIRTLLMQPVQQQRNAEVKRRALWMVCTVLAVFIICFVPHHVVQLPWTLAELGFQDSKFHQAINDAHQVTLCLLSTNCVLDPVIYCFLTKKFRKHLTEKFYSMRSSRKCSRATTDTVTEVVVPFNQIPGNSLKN

| Compound | IC50 [1] [µM] | other results |
| --- | --- | --- |
| Cc1nc(-c2ccc(C(F)(F)F)cc2)sc1CSc1ccc(C(=O)Nc2ccc(F)cc2)cn1 | > 10 |  |
| O=C(Nc1ccc(F)cc1)c1ccc(SCc2ccc(OC(F)(F)F)cc2)nc1 | > 10 |  |
| O=C(Nc1ccc(F)cc1)c1ccc(SCc2ccc(-n3cccc3)cc2)nc1 | > 10 |  |
| O=C(Nc1ccc(F)cc1)c1ccc(SCc2ccccc2O)nc1 | 0.277 |  |
| O=C(O)CSc1ccc(C(=O)Nc2ccc(F)cc2)cn1 | > 5 |  |
| O=C(Nc1ccc(F)cc1)c1ccc(SCC2CCOCC2)nc1 | > 5 |  |
| O=C(Nc1ccc(F)cc1)c1ccc(SCS(=O)(=O)c2ccccc2)nc1 | > 5 |  |
| Cc1n[nH]c(C)c1CCSc1ccc(C(=O)Nc2ccc(F)cc2)cn1 | > 5 |  |
| O=C(Nc1ccc(F)cc1)c1ccc(SCc2ccc(-n3cccn3)cc2)nc1 | > 10 |  |
| O=C(Nc1ccc(F)cc1)c1ccc(SCc2ccc([N+](=O)[O-])o2)nc1 | > 5 |  |
| Cc1nc(-c2cccc(CSc3ccc(C(=O)Nc4ccc(F)cc4)cn3)c2)no1 | > 10 |  |
| CCOP(=O)(CSc1ccc(C(=O)Nc2ccc(F)cc2)cn1)OCC | > 10 |  |
| Cc1nn(-c2ccccc2)nc1CSc1ccc(C(=O)Nc2ccc(F)cc2)cn1 | > 5 |  |
| Cc1cc(CSc2ccc(C(=O)Nc3ccc(F)cc3)cn2)no1 | > 5 |  |
| O=C(Nc1ccc(F)cc1)c1ccc(SCc2cccc(OC(F)(F)F)c2)nc1 | > 10 |  |
| O=C(Nc1ccc(F)cc1)c1ccc(SCc2ccccc2B(O)O)nc1 |  | IC50 [2]: 60 nM; inhibition [3]: inactive; Activity [4]: inactive; inhibition [5]: Active; IC50 [6]: 36 nM; IC50 [7]: > 5 µM; IC50 [8]: > 5 µM; IC50 (fMet-Leu-Phe receptor): > 5 µM; IC50 [9]: 880 nM; IC50 [10]: 210 nM; inhibition [11]: Active; inhibition (Mus musculus): Active |
| Cc1noc(-c2ccccc2)c1CSc1ccc(C(=O)Nc2ccc(F)cc2)cn1 | > 10 |  |
| O=C(Nc1ccc(F)cc1)c1ccc(SCc2ccncc2)nc1 | > 5 |  |
| O=C(Nc1ccc(F)cc1)c1ccc(SCc2ccccc2-c2cccs2)nc1 | > 5 |  |
| O=C(Nc1ccc(F)cc1)c1ccc(SCc2cccc(-n3cccc3)c2)nc1 | > 10 |  |

| Compound | IC50 [1] [µM] | other results |
| --- | --- | --- |
| O=C(Nc1ccc(F)cc1)c1ccc(SCC2CCN(C(=O)OCc3ccccc3)CC2)nc1 | > 10 |  |
| COC(=O)c1ccc(CSc2ccc(C(=O)Nc3ccc(F)cc3)cn2)cc1 | > 10 |  |
| O=C(O)c1ccc(CSc2ccc(C(=O)Nc3ccc(F)cc3)cn2)cc1 | > 10 |  |
| Cc1nc(-c2ccc(CSc3ccc(C(=O)Nc4ccc(F)cc4)cn3)cc2)no1 | > 5 |  |
| O=C(Nc1ccc(F)cc1)c1ccc(Sc2ccccc2)nc1 | > 10 |  |
| Cc1nc(-c2ccc(CSc3ccc(C(=O)Nc4ccc(F)cc4)cn3)cc2)cs1 | > 10 |  |
| Cc1nc(-c2ccccc2)sc1CSc1ccc(C(=O)Nc2ccc(F)cc2)cn1 | > 5 |  |
| O=C(c1ccc(SCc2ccccc2B(O)O)nc1)N(CC1CCCCN1)c1ccc(F)cc1 (stereo unspecified) | > 5 |  |
| O=C(Nc1ccc(-c2nn[nH]n2)cc1)c1ccc(SCc2ccccc2B(O)O)nc1 | > 10 |  |
| O=C(Nc1ccc(F)cc1)c1ccc(SCc2ccc(C(F)(F)F)o2)nc1 | > 5 |  |
| COC(=O)c1cccc(CSc2ccc(C(=O)Nc3ccc(F)cc3)cn2)c1 | > 5 |  |
| Cc1cccc(CSc2ccc(C(=O)Nc3ccc(F)cc3)cn2)c1F | > 10 |  |
| O=C(Nc1ccc(F)cc1)c1ccc(SCC2CCCCO2)nc1 (stereo unspecified) | > 5 |  |
| O=C(Nc1ccc(F)cc1)c1ccc(SCc2ccc(-n3cncn3)cc2)nc1 | > 10 |  |
| O=C(Nc1ccc(F)cc1)c1ccc(SCc2ccc([N+](=O)[O-])cc2)nc1 | > 5 |  |
| O=C(Nc1ccc(F)cc1)c1ccc(SC2CCOC2=O)nc1 (stereo unspecified) | > 5 |  |
| O=C(O)c1ccc(NC(=O)c2ccc(SCc3ccccc3B(O)O)nc2)cc1 | > 10 |  |
| Cc1nc(-c2cccc(CSc3ccc(C(=O)Nc4ccc(F)cc4)cn3)c2)cs1 | > 5 |  |
| Cc1onc(-c2ccccc2)c1CSc1ccc(C(=O)Nc2ccc(F)cc2)cn1 | > 5 |  |
| O=C(Nc1ccc(F)cc1)c1ccc(SC[N+](=O)[O-])nc1 | > 10 |  |
